# Bioassay records (PubChem)
# This is a sample that favours compounds with a hit; in the whole collection about 2.7% have one here.
# PAFAH1B2 inh: blocks human PAF acetylhydrolase 1b catalytic subunit 2 | recombinant PAFAH1B2, FP-rhodamine activity probe, fluorescence polarization | inhibition, % at 3.39 µM | 1.2% of 340,000 active;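 active = inhibition above the mean of all tested compounds plus 3 SD, cut at about 24% in these data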;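 also: 0% = enzyme with DMSO and 100% = wells lacking PAFAH1B2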
# Target sequence (P68402 whole entry, looked up): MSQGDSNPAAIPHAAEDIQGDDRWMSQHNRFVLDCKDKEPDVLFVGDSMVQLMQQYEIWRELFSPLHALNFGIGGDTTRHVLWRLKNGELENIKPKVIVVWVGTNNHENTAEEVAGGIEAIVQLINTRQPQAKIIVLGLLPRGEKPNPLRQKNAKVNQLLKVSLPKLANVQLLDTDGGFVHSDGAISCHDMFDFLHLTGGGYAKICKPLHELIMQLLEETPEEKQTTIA
# RBBP9 inhibitor: human RBBP9 hydrolase inhibition; O75884; recombinant RBBP9, FP-Rh probe fluorescence polarization; inhibition, % at 7.94 µM; 0.2% of 220,000 active; AID 1515;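 active = inhibition above the campaign mean of all tested compounds plus 3 SD, cut at about 14% in these data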;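 also: plate controls were DMSO wells with RBBP9 for no effect and wells lacking RBBP9 protein for full effect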
#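 System: RBBP9 protein | Quantity: 2.5 µM RBBP9 dispensing solution, before mixing | Reagent: FP-Rh probe, 375 nM dispensing solution | Timing: Enzyme-compound preincubation 30 min, then probe labeling 45 min, 25 °C | Measured by: Fluorescence polarization | Read-out: % inhibition | Replication: One well per compound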
# PAFAH1B3 FP inh: inhibitors of human PAFAH1B3; 0.28% of 340,000 active; recombinant PAFAH1B3, FP-rhodamine probe, fluorescence polarization; Q15102; AID 492972; inhibition, % at 3.39 µM;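 active = inhibition above the screen-wide average of all tested compounds plus 3 SD, cut at about 25% in these data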;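 also: 0% = enzyme with DMSO only and 100% = wells lacking PAFAH1B3 protein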
# PAFAH2 FP inh: inhibitors of human PAFAH2; 0.99% of 340,000 active; Q99487; recombinant PAFAH2, FP-rhodamine activity probe, fluorescence polarization; AID 492956; inhibition, % at 3.39 µM;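 active = inhibition above the mean over all tested compounds plus 3 SD, cut at about 30% in these data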;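 also: inhibitors block probe labeling of enzyme so polarization drops; 0% = enzyme with DMSO and 100% = wells lacking PAFAH2 protein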
# pPAFAH inh: inhibitors of human plasma PAF acetylhydrolase (pPAFAH) | AID 463082 | recombinant pPAFAH, FP-rhodamine probe fluorescence polarization | inhibition, % at 3.39 µM | 1.5% of 330,000 active | Q13093;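 active = inhibition above the mean inhibition across the screen plus 3 SD, cut at about 25% in these data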;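 also: inhibitors block binding of the rhodamine activity-based probe so polarization drops; 0% = enzyme with DMSO and 100% = wells lacking pPAFAH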
# Target sequence (Q13093 whole entry, looked up): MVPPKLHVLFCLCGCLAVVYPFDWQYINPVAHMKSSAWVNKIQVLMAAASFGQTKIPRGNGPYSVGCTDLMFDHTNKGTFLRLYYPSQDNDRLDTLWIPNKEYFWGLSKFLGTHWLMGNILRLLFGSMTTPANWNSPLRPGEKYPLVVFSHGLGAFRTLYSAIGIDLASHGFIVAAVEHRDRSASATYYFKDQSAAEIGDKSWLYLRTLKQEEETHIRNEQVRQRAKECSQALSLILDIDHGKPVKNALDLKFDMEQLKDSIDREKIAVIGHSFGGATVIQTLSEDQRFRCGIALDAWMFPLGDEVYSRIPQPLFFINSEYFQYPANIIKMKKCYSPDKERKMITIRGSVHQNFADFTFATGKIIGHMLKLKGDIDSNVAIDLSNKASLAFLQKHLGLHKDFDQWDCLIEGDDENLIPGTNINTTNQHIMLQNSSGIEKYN
# An asterisk follows results filed as active; · = no result given.
SMILES,PAFAH1B2 inh,RBBP9 inhibitor,PAFAH1B3 FP inh,PAFAH2 FP inh,pPAFAH inh
CC(OC(=O)c1cccc(-n2cnnn2)c1)C(=O)Nc1ccc(F)cc1 (stereo unspecified),-3.8,·,0.1,-3.9,0.8
N#Cc1c(Nc2ccccc2)c(/C=N/N=C/c2ccccc2)c[nH]c1=O,3.6,0.3,10.4,5.3,15.1
Cc1ccc(S(=O)(=O)NCC(=O)OCCOc2ccc(Br)cc2)cc1,30.0*,·,11.7,-1.8,13.2
CSC(=O)NC12CC3CC(CC(C)(C3)C1)C2,28.1*,-16.0,-4.3,1.9,-3.4
O=C(CCC1CCCN(C(=O)c2cccc(F)c2)C1)N1CCN(c2ccccn2)CC1 (stereo unspecified),1.9,·,7.6,-6.0,24.6*
O=C(O)c1ccc2c(c1)C1C=CCC1C(c1ccncc1)N2 (stereo unspecified),0.6,-3.6,21.2,-0.4,25.4*
CCOC(=O)CC(=O)CSc1nc(N)c(C#N)c(-c2ccc(F)cc2)c1C#N,3.6,0.9,-6.2,3.5,27.6*
Cc1cc(S(=O)(=O)NCCCN2CCOCC2)c(C)cc1Cl,3.0,·,-1.7,7.0,·
CCN(CC(=O)NC1CCS(=O)(=O)C1)S(=O)(=O)c1ccc(C)cc1C (stereo unspecified),3.9,1.6,1.2,-4.9,0.7
O=C(/C=C/c1ccc(S(=O)(=O)NCc2ccco2)cc1)NCc1ccccc1Cl,7.0,-4.4,4.3,-3.5,31.5*
CSc1cccc(NC(=O)CSc2ccc(Cl)cc2)c1,16.3,-2.4,9.8,10.2,4.5
CCOc1ccc2oc(C(=O)OCC(=O)NCC3CCCO3)c(C)c2c1 (stereo unspecified),3.9,·,-3.4,4.7,·
CC/C(C)=N/Nc1nc(-c2cc3cccc(OC)c3oc2=O)cs1,·,9.2,·,·,13.4
O=C(N/N=C\c1ccccn1)c1cccc(C(=O)N/N=C\c2ccccn2)n1,41.7*,·,52.9*,-42.6,7.0
O=S(=O)(Cc1ccccc1)N1CCC(c2nc(-c3cccs3)no2)CC1,2.3,-2.4,1.6,-5.4,6.9
FC(F)(F)c1ccc2c(c1)C1C=CCC1C(c1ccncc1)N2 (stereo unspecified),1.2,1.5,7.0,8.9,·
COc1ccc(C(=O)c2coc3c2C(=O)C(=O)c2ccccc2-3)cc1,5.2,1.5,10.6,14.8,19.3
CCCc1ccc(Oc2cc(Cl)nc(N)n2)cc1,6.4,0.7,10.2,11.3,26.3*
CC(Oc1ccc2c3c(c(=O)oc2c1)CCCC3)C(=O)NCC1CCC(C(=O)O)CC1 (stereo unspecified),6.1,·,1.6,-2.5,4.9
Cc1ccc(/C(N)=N/OC(=O)c2cccs2)cc1,0.1,-8.4,4.7,4.1,3.2
CC(C)CSc1nc2c(=O)[nH][nH]c(=O)c2n1Cc1ccccc1,18.6,-8.4,8.9,1.3,29.6*
CC(c1ccccc1)C(NC(=O)OCC1c2ccccc2-c2ccccc21)C(=O)O (stereo unspecified),29.2*,·,-12.0,9.9,8.4
CC(C)(C)c1ccc(C(CC(=O)O)NC(=O)CSc2ccccc2)cc1 (stereo unspecified),·,-1.9,·,·,4.9
CCn1c(CSCc2ccc(F)cc2)nnc1SCC(=O)NCc1ccccc1,29.9*,-4.6,2.2,-0.3,4.2
CC(OC(=O)c1cc(Br)ccc1O)C(=O)Nc1ccc(S(=O)(=O)N2CCCC2)cc1 (stereo unspecified),-1.6,·,-3.2,-4.0,26.3*
SMILES,PAFAH1B2 inh,RBBP9 inhibitor,PAFAH1B3 FP inh,PAFAH2 FP inh,pPAFAH inh
O=C1CCCN1c1ccc(S(=O)(=O)Oc2ccc(Cl)cc2)cc1[N+](=O)[O-],69.0*,-6.0,-3.7,1.8,-0.7
CCN1C(=O)[C@H]2[C@@H](c3ccc(-c4ccccc4)cc3)N[C@@](C)(C(=O)OC)[C@H]2C1=O,1.5,·,1.1,1.8,2.9
O=C(CSc1cn(CC(=O)N2CCCCCC2)c2ccccc12)NCC1CCCO1 (stereo unspecified),7.8,1.6,9.1,4.1,-1.3
Cc1ccccc1NS(=O)(=O)c1ccc(NC(=O)CSCc2ccc(Br)cc2)cc1,-15.7,-40.7,-37.0,-41.1,25.8*
Cc1nc(N2N=C(c3ccc(Cl)cc3)CC2c2ccco2)sc1C(=O)N(C)C (stereo unspecified),-0.9,-6.5,5.1,13.3,14.4
Cc1c(S(=O)(=O)c2ccccn2)c(N)n(Cc2ccccc2)c1C,·,-4.5,·,·,-4.3
Cc1cccc(N=Nc2ccc(O)c3ncccc23)c1,10.7,-7.2,8.1,10.8,50.9*
C/C(=N/NC(=O)CN1CCN(S(=O)(=O)c2ccc(Br)cc2)CC1)c1ccco1,27.5*,-3.0,3.9,4.0,2.7
O=C(Nc1ccccc1Cc1ccccc1)c1ccccc1NS(=O)(=O)c1ccc(Cl)s1,2.4,-4.8,2.8,9.6,16.4
CC(C)N(C(=O)COC(=O)c1cccc(S(=O)(=O)N2CC3(C)CC2CC(C)(C)C3)c1)C(C)C (stereo unspecified),12.4,·,-2.9,6.7,·
COc1cc(OC)cc(C(=O)NNC(=O)c2cc3ccccc3cc2O)c1,6.1,·,18.5,4.8,·
Fc1ccc(-[n+]2nc(Nc3ccccc3)sc2-c2c3ccccc3cc3ccccc23)cc1,-3.9,·,12.1,5.2,26.3*
O=C(O)c1ccc(S(=O)(=O)N(Cc2ccc(F)cc2)C2CCCCC2)cc1,26.0*,·,-1.6,0.2,3.3
CN(Cc1cccs1)C(=O)CCNS(=O)(=O)c1ccc(Br)cc1,31.8*,·,13.6,10.5,4.1
O=C(/C=C/c1ccc(O)c([N+](=O)[O-])c1)c1ccc2ccccc2c1,28.8*,·,11.8,44.0*,31.6*
CC(=O)Nc1cc(Br)ccc1O,6.9,-0.8,5.2,9.7,-3.2
Nc1[nH]n2c(=O)c3c(nc2c1N=Nc1ccccc1)CCCC3,5.0,-2.2,4.2,20.3,10.0
Cc1c(Cc2ccccc2)sc(/N=C/c2c(O)ccc3ccccc23)c1C(N)=O,-20.9,0.6,-10.1,-37.3,32.1*
CCN(C(=O)CSc1ncccc1C(=O)O)C1CCCCC1,29.1*,-9.3,6.4,-4.7,-6.6
O=C(O)c1cc(-c2ccccc2Cl)n(-c2ccccc2)n1,29.0*,·,6.1,-7.5,4.0
N/C(=N\OC(=O)CCCOc1ccccc1)c1ccccc1,29.3*,-4.5,-0.8,-2.6,1.9
O=C([C@H](Cc1ccccc1)NS(=O)(=O)c1ccc(Cl)cc1)N1CC[C@@]2(O)CCCC[C@H]2C1,29.5*,-13.8,4.2,25.5,5.1
Cc1ccc(S(=O)(=O)N2CCCCC2)cc1C(=O)N(CCc1ccccc1)Cc1ccccc1,2.4,·,9.7,1.3,4.4
O=C(CSc1nc(O)cc(=O)n1-c1ccccc1)c1ccc(Br)cc1,3.5,6.1,5.5,17.6,24.7*
CCN(CC(=O)Nc1ccc(NC(C)=O)cc1)C(=O)c1cc(C)on1,-2.6,·,6.5,-0.2,0.9
O=C(NCC1CCCO1)C(=O)N/N=C/c1ccc(OCc2ccccc2Cl)cc1 (stereo unspecified),3.4,·,6.0,4.6,29.7*
COc1cc(CNC(=O)c2cc3ccccc3oc2=O)cc(OC)c1OC,0.2,·,9.2,-1.8,2.8
COc1cc(-c2nc3ccc(C)cn3c2NCc2ccccc2)ccc1-c1cccc(Cl)c1,-0.2,·,6.2,1.6,30.4*
COc1ccc(S(=O)(=O)Nc2ccc3c(c2)C(=O)N([C@H](C)CO)C[C@H](C)[C@@H](CN(C)S(=O)(=O)c2ccc(F)cc2)O3)cc1,29.1*,·,2.3,0.7,5.9
